This note sets out measurements from ChEMBL document CHEMBL4513216, “Probing the Open Global Health Chemical Diversity Library for Multistage-Active Starting Points for Next-Generation Antimalarials” (ACS Infect Dis, 2020).

SMILES strings stand for the structures.

The data set is described as follows: Toxicity liver stage against HepG2, at 10uM. The format is cell-based. Also noted: test concentration 10 uM, cell line HepG2-A16-CD81EGFP. To be noted: human, HepG2-A16-CD81EGFP cells; read-out: INHIBITION
The method in brief: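 Uninfected HepG2-A16-CD81EGFP cells, 3 × 10^3 per well, 1536-well, plated on prespotted compound at 10 μM final, parasite-free screening media added to match infected plates; puromycin 10 μM positive, DMSO 0.5% negative; run in parallel with 48 h PbLuc assay at 37 °C, 5% CO2; viability by CellTiter-Glo luminescence, normalized to controls.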
For `COc1cccc(C(CO)NC(=O)NC(C)C)c1` (stereo unspecified), the cytotoxicity at 10 µM turned out to be 10.5%.
For `Cc1csc(C2CCCCN2C(=O)CN(C)Cc2ccccc2)n1` (stereo unspecified), the cytotoxicity at 10 µM is 2.62%.
`O=C(c1ccsc1)N1CCN2C[C@H](OCc3ccccn3)C[C@H]2C1`: the cytotoxicity at 10 µM is -71.8%.
Regarding `CCOCCNCc1cc(O)c2cc(C)ccc2n1`, the cytotoxicity at 10 µM was -2.04%.
The figure for `Cc1ccc([C@@H]2CN(C(=O)c3ccoc3C)C[C@H]2NC(=O)C2CC2)cc1` is 4.22%.
On to `O=C(O)[C@]12CCCN(Cc3ccsc3)C[C@H]1CN(c1ccccn1)C2`, for which the cytotoxicity at 10 µM is -139%.
As for `Cc1nc(C2CCN(S(C)(=O)=O)CC2)nc(N2CCCC2)c1C`, the figure is 4.48%; as for `O=C(CCc1cccnc1)Nc1ccc(OCC2CCOCC2)cc1`, -6.01%; as for `COCC(O)CNC(=O)c1coc(COc2cccc(F)c2)n1` (stereo unspecified), -139%.
For `COCCN1CCN(Cc2nccs2)[C@H]2CS(=O)(=O)C[C@H]21`, the cytotoxicity at 10 µM was -1.82%.
The figure for `CCn1ccnc1CN1CCN(Cc2cccnc2)CC1C` (stereo unspecified) is -0.191%; for `O=C(N[C@H]1CN[C@H]2CCCO[C@H]21)c1cscn1` it is -13.7%; for `CSCC1CCCN1CCc1ccncc1` (stereo unspecified) it is 0.684%.
The figure for `Fc1cccc(-c2nccnc2C2CCCNC2)c1` (stereo unspecified) is -16.5%.
Take `CCN(C)C(=O)c1ccc(N(C)Cc2cc(-c3ccncc3)no2)nc1`: the cytotoxicity at 10 µM was -2.04%.
The figure for `CCSc1cc(C(=O)NCCc2nnc(-c3ccco3)[nH]2)ccn1` is 6.14%; for `Cc1cnn(CC2CCCCN2CCCS(C)(=O)=O)c1` (stereo unspecified) it is -10.1%.
As for `CNc1cc(CNC(=O)c2ccccn2)nc(-c2ccncc2)n1`, the figure is -2.63%; as for `CC(Cn1ccnc1)NC(=O)Nc1ccccn1` (stereo unspecified), -16.4%; as for `Cn1[nH]c(C2CCC2)c(-c2ccc3c(c2)OCO3)c1=N`, -42.3%.
The figure for `O=C1OCCN1CC(=O)N1C[C@@H]2CC[C@H]1CN(C(=O)c1cccnc1)C2` is 11.6%; for `Cc1nc(CC(=O)N2CCN(CCOc3ccccc3)CC2)cs1` it is -15.2%.
Consider `Cc1nccn1CCC1CCN(C2CCC3(CCNCC3)CC2)CC1`, for which the cytotoxicity at 10 µM is -1.43%.
The figure for `O=C1O[C@@H]2CN(C3CCOCC3)C[C@@H]2N1CCCc1ccc(F)cc1` is 5.77%; for `CC[C@@H]1N(Cc2nccs2)CCC[C@]12CCC(=O)N2CCOC` it is 2.49%.
The figure for `CNc1nc(CNC(=O)Nc2cc(Cl)ccc2F)cs1` is -6.95%; for `Cc1ccc(CN2CC[C@H](c3nc4cccc(C(N)=O)c4[nH]3)C2)cc1` it is 35.1%; for `COCC[C@]1(O)CCN(C(=O)c2cnn(C)c2)C[C@H]1C` it is 2.59%.
`CC1(C(N)=O)CCCN(c2cnccn2)C1` (stereo unspecified): the cytotoxicity at 10 µM is -17.8%.
The figure for `Cc1cnc(N2CCC(c3ccccc3)CC2)nc1-c1ccnn1C` is 4.68%.
As to `CNC(=O)C1CN(C)CCN(C(=O)CCn2nnc3ccccc32)C1` (stereo unspecified), the cytotoxicity at 10 µM is 2.71%.
On to `COc1ccc2c(O)c(NC(=O)NCC3CC3)cnc2c1`, for which the cytotoxicity at 10 µM was -0.799%.
Consider `COc1ccnc(C(=O)N2CCCC(c3noc(C)n3)C2)c1` (stereo unspecified), for which the cytotoxicity at 10 µM is -4.64%.
As for `CC(C)S(=O)(=O)NCC1CCCN(C(=O)c2ccc(Cl)cc2)C1` (stereo unspecified), the figure is -3.44%; as for `O=C(c1nccc2ccccc12)N(Cc1ccco1)CC1CCCO1` (stereo unspecified), -6.25%.
For the molecule `O=C(COCc1nc(-c2ccncc2)no1)N1CCCC1`, the cytotoxicity at 10 µM is -10.7%.
Take `O=C(N[C@@H]1CN(Cc2c[nH]nc2-c2ccccc2)C[C@H]1O)c1cc[nH]n1`: the cytotoxicity at 10 µM stood at 2.8%.
For the molecule `Cc1nc2cc(=O)[nH]n2c(C)c1CC(=O)NCCCc1ccccc1`, the cytotoxicity at 10 µM was -7.33%.
As for `CNc1nccnc1C1CCN(C(C)C)CC1`, the figure is -25.2%.
Regarding `Cc1ccc(-c2nnc(C(C)N3CCn4c(C)nnc4C3)o2)cc1` (stereo unspecified), the cytotoxicity at 10 µM is -7.33%.
The figure for `CN(Cc1ccsc1)C(=O)Nc1ccc(S(C)(=O)=O)nc1` is 3.28%; for `Cc1noc(C2CCN(C(=O)c3ccc(N(C)C)nc3)CC2)n1` it is -5.95%.
As for `COCC(Nc1ncnc2c1CCNCC2)c1ccccn1` (stereo unspecified), the figure is 0.565%; as for `Cc1noc(CN2CCN(C(=O)N(C)C)CC2)n1`, -1.22%.
As for `CSc1ccc(CNC(c2ccccc2)c2nccn2C)cc1` (stereo unspecified), the cytotoxicity at 10 µM was found to be 2.39%.
Consider `Cn1cc(-c2cc(C(=O)N3CCOCC3)c3ccc(F)cc3n2)cn1`, for which the cytotoxicity at 10 µM turned out to be 1.5%.
As for `Cc1ccc(N(C)CC(O)COCc2ccccc2F)c(C)c1` (stereo unspecified), the figure is 18%.
The figure for `CC(O)(CCc1ccccc1)CNC(=O)c1ccc(F)cc1` (stereo unspecified) is -70.3%.
For the molecule `O=C(C1CCOCC1)N1C[C@@H]2OCCN(CCN3CCCC3)[C@@H]2C1`, the cytotoxicity at 10 µM is -3.83%.
`CCNc1ncc(C(=O)N2CCOC(CCCC(C)C)C2)cn1` (stereo unspecified): the cytotoxicity at 10 µM came to 10.3%.
Regarding `CC1CN(c2cc(CNCc3cccc4c3OCCO4)ccn2)CCO1` (stereo unspecified), the cytotoxicity at 10 µM was found to be 3.96%.
With `O=C(c1ccccn1)N1CCC(S(=O)(=O)c2ccccc2)C1` (stereo unspecified), the cytotoxicity at 10 µM turned out to be 3.26%.
The figure for `COCc1nc(C(=O)NS(=O)(=O)c2cc(Br)ccc2C)cs1` is -1.66%; for `OC[C@@H]1CN2CCN(c3ccccn3)C[C@@H]2[C@H]1c1ccccc1` it is -2.41%.
On to `CCC(O)Cn1nc(CCSC)nc1-c1ccc2[nH]ccc2c1` (stereo unspecified), for which the cytotoxicity at 10 µM is 4.96%.
As for `Cc1nc(C2(NCc3c(C)nn(C)c3N3CCOCC3)CCC2)no1`, the figure is 4.98%.
As for `O=C(CN1CCC(c2nnc(C(F)(F)F)o2)CC1)NCc1ccccc1`, the figure is 2.51%; as for `CN1C[C@H]2CC[C@@H](C1)N(Cc1ccccc1OCCN1CCOCC1)C2`, -3%; as for `CC1(c2ncc(CN(CC(=O)O)Cc3ccccc3)cn2)CCCCO1` (stereo unspecified), -3.73%.
With `CCc1cnc(N2CC3(CCN(C(=O)c4ccoc4)C3)C2)nc1`, the cytotoxicity at 10 µM was -8.37%.
As for `Cc1nn(C)cc1S(=O)(=O)NCC(C)Cn1cc(Cl)cn1` (stereo unspecified), the figure is 0.197%; as for `CCS(=O)(=O)N(C)C(=O)c1cc(C)n(-c2cccc(OC)c2)c1C`, -2.35%; as for `O=C(NCCn1ccc(-c2ccccn2)n1)C1CC1`, 7.49%.
`Nc1cc(C(=O)N2CCCC3(C=Cc4ccccc4O3)CC2)ccn1` (stereo unspecified): the cytotoxicity at 10 µM is 13.7%.
As for `c1ccc(-c2noc(CN3CCc4c(ncn4C4CC4)C3)n2)nc1`, the figure is -5.11%; as for `CCN1CCC[C@@H]1CNC(=O)c1cc(COc2ccccc2)[nH]n1`, 0.635%; as for `CC(=O)Nc1cccc([C@H]2C[C@@H](NC(C)=O)CCO2)c1`, -0.825%.
The figure for `CC(C(=O)NCCc1ccc2c(c1)OCCO2)n1cncn1` (stereo unspecified) is 6.89%.
The figure for `Oc1ccc(Cl)cc1CNCc1cccc(C(F)(F)F)c1` is -6.13%.
For `COCC(=O)N1CCC(Cc2nccnc2-c2c(C)n[nH]c2C)C1` (stereo unspecified), the cytotoxicity at 10 µM was -11.7%.
For the molecule `CC(C)CN1CCN(C(=O)NCc2cccnc2-n2cccn2)CC1`, the cytotoxicity at 10 µM was 7.29%.
The figure for `COC(=O)c1cccc(C(=O)N2CCN(c3ccccc3F)CC2)n1` is -10.9%.
On to `COc1ccc(CNC(=O)c2ccc(=O)n(C)c2)cc1C`, for which the cytotoxicity at 10 µM was 2.31%.
As for `O=C(CCNC(=O)C1CCCC1)NCc1ccccc1Cn1ccnc1`, the figure is -2.74%; as for `Cn1ncc(N2CCOC(CCNC(=O)N3CCCCC3)C2)cc1=O` (stereo unspecified), -1.25%.
`CN(C)C(=O)[C@@H]1C[C@@H]2CCN(Cc3ccncc3)C[C@@H]2O1`: the cytotoxicity at 10 µM stood at 6.36%.
As for `OC(CNc1cncc(OCc2ccccc2)n1)c1ccco1` (stereo unspecified), the figure is -1.53%.
Regarding `CC(=O)Nc1ncc(S(=O)(=O)Nc2cccc(F)c2)s1`, the cytotoxicity at 10 µM worked out at 2.93%.
Turning to `Cc1cc(C2CCCN2C(=O)CN2C(=O)OC(C)(C)C2=O)on1` (stereo unspecified), the cytotoxicity at 10 µM is -14.1%.
The figure for `Cc1cc(NCCCNc2cccnc2)n2nc(C)c(C)c2n1` is 2.35%.
`C[C@@H]1CN(C2(C(=O)N3CC[C@H](O)C3)Cc3ccccc3C2)C[C@H](C)O1`: the cytotoxicity at 10 µM was -5.19%.
Regarding `O=C(COC1CCCC1)NS(=O)(=O)c1ccc2c(c1)OCCCO2`, the cytotoxicity at 10 µM is -15.3%.
For `Cc1ncc(CNC(=O)NCc2c(F)cccc2OC(F)F)s1`, the cytotoxicity at 10 µM is -4.27%.
Regarding `O=c1cc(-c2cc(O)cc(CCC3CCCCN3)c2)cc[nH]1` (stereo unspecified), the cytotoxicity at 10 µM came to 0.749%.
Regarding `CCOc1ccc(S(=O)(=O)NCCc2ccc(N(C)C)cc2)cc1F`, the cytotoxicity at 10 µM is -3.56%.
Turning to `O=C(c1ccncc1)N1CCOC2(COCCN(c3cccnc3)C2)C1` (stereo unspecified), the cytotoxicity at 10 µM amounted to 6.25%.
`COC1C[C@@H]2CN(C(=O)c3[nH]nc4c3CCCC4)C[C@@H]2C1` (stereo partly specified): the cytotoxicity at 10 µM was found to be 0.0252%.
As to `Cc1cccc(CN(Cn2nc(C)c3c(C)onc3c2=O)C2CC2)c1`, the cytotoxicity at 10 µM is 1.33%.
As for `CCC1(O)CCCN(c2ncnc3c2c(C)nn3C)C1` (stereo unspecified), the figure is 2.14%.
The figure for `O=C1NCCN(CC2CC2)C12CCN(Cc1ccco1)CC2` is 2.55%; for `COCCOCC(=O)Nc1cccc(CN(C)C(C)=O)c1` it is -126%; for `CC(C)c1ccc(O)c(C(=O)NCc2nncn2C)c1` it is -3%.
As for `CS(=O)(=O)N1C[C@H]2CC[C@@H](C1)N(Cc1ccsc1)C2`, the figure is 44.7%; as for `CCNC(=O)NCc1cnn(-c2ccc(F)cc2F)c1`, -6.52%.
As for `O=C1CCCc2[nH]c(=O)c(C(=O)N(Cc3ccsc3)C3CC3)cc21`, the cytotoxicity at 10 µM is -10.8%.
For `Cc1ccc(C(=O)N2CCO[C@H]3[C@H](OCc4ccccn4)CC[C@@H]32)o1`, the cytotoxicity at 10 µM was -148%.
